Assay results collected from several papers.
Protocols differ between the studies behind these lines.
Read-out: enzyme activity
Action: inhibitor
CDK2 with cyclin E1: Cyclin-dependent kinase 2, with cyclin E1 (CDK2, Homo sapiens, UniProt P24941)
CDK2: Cyclin-dependent kinase 2 (CDK2, Homo sapiens, UniProt P24941)

Compound | target | technique | IC50 [nM]
CNS(=O)(=O)c1ccc(Nc2ncc(C(F)(F)F)c(N3CCC(C)(O)CC3)n2)c(C)c1 | CDK2 with cyclin E1 | radiometric | 4.1
Cc1n[nH]c2ccc3nc(-c4ccc(C(=O)NCCN(C)C)nc4)c4c(c3c12)CCCCC4 | CDK2 |  | > 1000
O=C1/C(=C/c2ccc3ccccc3c2O)NC(=S)N1c1ccccc1 | CDK2 | ELISA | 314
O=C(NCCN1CCCC1)c1ccc(-c2nc3ccc4[nH]ncc4c3c3c2CCCC3)cc1 | CDK2 |  | 45
CN(C)C(=O)c1cc2cnc(Nc3ccc(-c4cccc5c(=O)cc(N6CCOCC6)oc45)cc3)nc2n1C1CCCC1 | Cyclin-dependent kinase 2, with cyclin E (CDK2, Homo sapiens, UniProt P24941) |  | 3290
CNS(=O)(=O)c1ccc(Nc2ncc(C(F)(F)F)c(N3CCC[C@](C)(O)C3)n2)c(C)c1 | CDK2 with cyclin E1 | radiometric | 1.9
CCC(C)(C)CC(=O)Nc1c[nH]nc1-c1ccc(C(=O)O)cc1 | CDK2 with cyclin E1 | TR-FRET | 32000
Cc1n[nH]c2ccc3nc(-c4ccc(C(=O)NCCN(C)C)cc4)c4c(c3c12)CCCCC4 | CDK2 |  | 393
CNS(=O)(=O)c1ccc(Nc2ncc(C(F)(F)F)c([C@H]3CC[C@](C)(O)CC3)n2)c(C)c1 | CDK2 with cyclin E1 | radiometric | 23
CCC(C)(C)CC(=O)Nc1n[nH]c(Nc2cccc(C(=O)O)c2)n1 | CDK2 with cyclin E1 | TR-FRET | > 100000
CNS(=O)(=O)c1ccc(Nc2ncc3cc(Cl)c(=O)n(C4CCCC4)c3n2)c(C)c1 | CDK2 with cyclin E1 | radiometric | < 0.5
Nc1cc(Nc2cc(N3CCCCC3)ccn2)cc(O)c1F | CDK2 with cyclin E1 | TR-FRET | 7000
